Published values gathered from unrelated publications.
FGFR1: Fibroblast growth factor receptor 1 (FGFR1, Homo sapiens, UniProt P11362)

With Nc1ncc(-c2nc(N3CCOCC3)nc(N3CCOCC3)n2)c(C(F)F)n1 the remaining binding was 94% (FGFR1; cell-free assay; competition with immobilised ligand; 10 µM).
For COCc1c(-c2cc3cc(C)cc(OC)c3s2)c2c(N)ncnn2c1CN1CCNC(=O)C1, the inhibition was 98% (FGFR1; cell-free assay; competition with immobilised ligand; 1 µM).
Cc1nn(C)cc1-c1nc2c(N3CCN(Cc4ccc(Cl)cc4)CC3)c(Cl)cnc2[nH]1 has a remaining binding of 62% (FGFR1; binding; competition with immobilised ligand; 1 µM).
For COc1ncccc1-c1cnn2ccc(N3CCN(C(=O)OC(C)C)CC3)nc12, the remaining binding was 88% (FGFR1; binding; competition with immobilised ligand; 1 µM).
C#Cc1n[nH]c2c(-c3cn([C@@H](C)c4ccccc4)c(=O)[nH]c3=O)cc(F)cc12 gave an inhibition of 2.9% (FGFR1; enzyme activity; inhibitor; 0.1 µM).
Cn1cncc1[C@](O)(COc1ccc(C#N)cc1-c1ccc(OC(F)(F)F)cc1)c1ccc(C#N)cc1 has a remaining binding of 62% (FGFR1; cell-free assay; competition with immobilised ligand; 1 µM).
COc1cc(Nc2ncc(F)c(Nc3ccc4c(n3)NC(=O)C(C)(C)O4)n2)cc(OC)c1OC has an inhibition of 100% (FGFR1; binding; competition with immobilised ligand; 10 µM).
With Cn1cc(-c2cccc(N3CCc4c(sc5c4CC(C)(C)C5)C3=O)c2CO)cc(Nc2ccncn2)c1=O the inhibition was 9% (FGFR1; enzyme activity; inhibitor; 1 µM).
The remaining activity of CC(C)(C)c1cc(C=C(C#N)C#N)cc(Br)c1O is reported as 95.9% (FGFR1; enzyme activity; inhibitor; 0.5 µM).
For Cn1cc(-c2cc(F)cc(N3CCn4c(cc5c4CCCC5)C3=O)c2CO)cc(Nc2ccc(N3CCN(C4COC4)CC3)cn2)c1=O, the inhibition was 9% (FGFR1; enzyme activity; inhibitor; 0.1 µM).
N#CC1(c2ccccn2)CCN(Cc2cc(C(=O)O)c(=O)n3ccccc23)CC1 gave a remaining binding of 98% (FGFR1; cell-free assay; competition with immobilised ligand; 1 µM).
For O=c1[nH]c2ccccc2n1C1CCN(Cc2ccc(-c3[nH]c4cc5ncnc5cc4nc3-c3ccccc3)cc2)CC1, the remaining signal was 102% (FGFR1; cell-free assay; 0.5 µM).
C#Cc1n[nH]c2c(-c3cn([C@@H](C)c4ccccn4)c(=O)[nH]c3=O)cc(F)cc12 has an inhibition of -4.4% (Fibroblast growth factor receptor 1 (FGFR1, Homo sapiens, UniProt P11362, V561M); enzyme activity; inhibitor; 0.1 µM).
